Measurements taken from PMC7398576 (Oncogene, 2020).

How the values were obtained:
p73β = p73β (Homo sapiens, UniProt O15350); assay: ZF1-Nluc/ZF2-Cluc DNA-binding competition assay, p73β; type: biochemical; details: at low micromolar concentrations
Foxo1 = assay: Foxo1-responsive luciferase reporter assay in transfected H1299 cells; type: cell-based; details: 6 h treatment
Summary of the method: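 H1299 cells (50,000/well) lipofected for 24 h with 20 ng 3IRS-luciferase Foxo1 reporter, 5 ng CMV-lacZ and 10 ng CMV-Foxo1, then exposed to compound for 6 h. Readout: luciferase normalised to β-galactosidase activity.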

p73β-A156I = p73β-A156I (Homo sapiens, UniProt O15350, A156I); assay: ChIP of p73β-A156I temperature-sensitive mutant; type: cell-based; details: 32 °C
Summary of the method: (§1)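 ChIP by standard procedure, read by SYBR Green real-time PCR of target promoters. Antibodies: anti-HA tag (C29F4) for p63, p73 and c-MYC; KH95 for E2F1.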

TCF1 [1] = target: T1, TCF1 (Homo sapiens, UniProt P36402); assay: TCF1-specific zinc finger competition assay; type: biochemical
p53 [2] = target: T2, p53 (Homo sapiens, UniProt P04637); assay: p53-responsive luciferase reporter assay in transfected H1299 cells; type: cell-based; details: 6 h treatment
Summary of the method: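 H1299 cells (p53-null; 50,000/well) transfected 24 h by lipofection with 20 ng BP100-luciferase reporter, 5 ng CMV-lacZ and 0.2 ng CMV-p53. Then 6 h test compound. Activity expressed as luciferase/β-galactosidase ratio.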

[3] = target: TAF1 bromodomain 2 (aa 1501–1635) (Homo sapiens, UniProt P21675); assay: Differential scanning fluorimetry; type: binding; details: 100 μM compound, 4.5 μM protein
Summary of the method: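 TAF1 second bromodomain (residues 1501–1635) purified by Ni-NTA and size exclusion. Thermal shift with 4.5 μM protein, 100 μM compound and 5× SYPRO Orange in HEPES pH7.4/150 mM NaCl/2 mM DTT/2% DMSO. Ramp 25–95 °C at 1 °C/min, fluorescence at 610 nm every 0.5 °C, four replicates. ΔTm relative to DMSO reference.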

p53 [4] = target: T2, p53; assay: ZF1-Nluc/ZF2-Cluc DNA-binding competition assay; type: biochemical; details: at low micromolar concentrations
RET oncogene = details: cited from earlier work
[5] = target: FLAG-p53-94-312 DNA-binding domain (Homo sapiens, UniProt P04637); assay: Differential scanning fluorimetry; details: 100 μM compound, 4.5 μM protein
Summary of the method: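 FLAG-p53 94–312 expressed in E. coli (pET-28b), purified on M2 beads and FLAG-peptide eluted. DSF with 4.5 μM protein, 100 μM test compound and 5× SYPRO Orange in 50 mM HEPES pH7.4, 150 mM NaCl, 2 mM DTT, 2% DMSO. Heated 25→95 °C at 1 °C/min, read every 0.5 °C at 610 nm, quadruplicate. ΔTm taken against DMSO wells.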

p63γ-A167P = p63γ-A167P (Homo sapiens, UniProt Q9H3D4, A206P); assay: ChIP of p63γ-A167P temperature-sensitive mutant; type: cell-based; details: 32 °C
Summary of the method: as §1

p53 [6] = target: T2, p53; assay: Biotinylated oligonucleotide pull down assay, p53 western blot; type: biochemical; details: for Inhibition of p53 DNA binding in oligonucleotide pull down: full-length p53
Summary of the method: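 Pull-down: p53 (~0.1 μl E. coli lysate, 100 ng) with 2 μg poly(dI-dC) and 100 ng biotinylated duplex oligo carrying the p53 site, in Tris pH7.2/150 mM NaCl DNA-binding buffer, 30 min at 4 °C. Captured on streptavidin magnetic beads 30 min at 4 °C, washed three times, boiled, p53 western blot. Pre-treated bead-bound FLAG-p53: 10 μM, 30 min, washed 3 min or 3 h, FLAG-peptide eluted.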

p53 [7] = target: T2, p53; assay: Glutaraldehyde crosslinking of p53 in H1299 extract; type: biochemical; details: 10 μM NSC194598
Summary of the method: (§2)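 H1299 cells transiently transfected with pcDNA3 FLAG-tagged wild-type or mutant p53 were lysed in HEPES buffer (50 mM HEPES pH 8.0, 5 mM EDTA, 150 mM NaCl, 0.5% NP-40, protease inhibitors) and spun to clear. Lysate was held with 10 μM test compound for 20 min at 23 °C. It was then crosslinked with 0.01–0.1% glutaraldehyde for 5 min at 23 °C and quenched with Tris-HCl pH 8.0 to 100 mM. Monomer, dimer and tetramer were read by western blot (FL393).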

p53 [8] = target: p53 (Homo sapiens, UniProt P04637, R175H); assay: as above; type: biochemical; details: 10 μM NSC194598
Summary of the method: as §2

E2F1 = E2F1 (Homo sapiens, UniProt Q01094); assay: ChIP of E2F1-ER fusion protein; type: cell-based; details: tamoxifen-regulated E2F1-ER fusion protein
Summary of the method: as §1

[9] = system: MDM2-mediated ubiquitination of p53; assay: In vivo ubiquitination assay in H1299 cells; type: cell-based; details: H1299, 5 h treatment
Summary of the method: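 H1299 cells co-transfected (PEI, 36 h) with 2 μg His6-ubiquitin, 0.2 μg p53 and 2 μg MDM2 plasmids, then treated 5 h. Lysed in 6 M guanidinium buffer, bound to Ni-NTA 16 h at 23 °C, washed with urea buffers (pH8.0 then 6.3). Imidazole/SDS elution 20 min at 23 °C, DO-1 western blot.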

TCF1 [10] = target: T1, TCF1; assay: Biotinylated oligonucleotide pull down assay, FLAG-TCF1; type: biochemical
p53-Cluc fusion protein = p53-Cluc fusion protein (UniProt P04637+P08659, D436G/I423L/L530R); assay: p53-Cluc luciferase fragment complementation DNA-binding assay; type: biochemical; details: read-out: IC50, inhibition of p53 sequence-specific DNA binding in vitro
Summary of the method: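 The cell-free reaction used crude E. coli BL21(DE3) extracts: ZF1-Nluc plus p53-Cluc, each expressed from pET-28b with 1 mM IPTG and 0.1 mM ZnCl2 at 18 °C for 18 h. DNA was 50 ng plasmid carrying 12 paired ZF1/p53 sites. Buffer was 100 mM potassium phosphate pH 7.8, 1 mM ZnCl2, 5% glycerol, 1 mM DTT. After 35 min at 32 °C, luciferin/ATP substrate was added, 10 min at 23 °C, then luminescence read. Three experiments.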

p63γ = p63γ (Homo sapiens, UniProt Q9H3D4); assay: ZF1-Nluc/ZF2-Cluc DNA-binding competition assay, p63γ; type: biochemical; details: at low micromolar concentrations
C57BL/6 mice = assay: Radiation toxicity in mice; type: in vivo, mouse
H1299-p53-A138V cells = assay: Western blot in H1299-p53-A138V temperature-sensitive cells; type: cell-based; details: activated at 32 °C, 8 h
Summary of the method: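 H1299 (p53-null) cells stably carrying temperature-sensitive p53-A138V were grown in DMEM with 10% FBS. They were kept at 39 °C or shifted to 32 °C with test compound for 8 h. Cells were lysed in 50 mM Tris-HCl pH 8.0, 5 mM EDTA, 150 mM NaCl, 0.5% NP-40 and protease inhibitors. p53 and target genes were resolved by SDS-PAGE and western blot.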

[11] = system: G-quadruplex DNA structures; details: cited from earlier work
c-Myc = c-Myc (Homo sapiens, UniProt P01106); assay: ChIP of transiently expressed c-Myc; type: cell-based
Summary of the method: as §1

Primary mouse thymocytes = assay: Primary mouse thymocytes, radiation-induced apoptosis and viability; type: cell-based
SJSA cells = assay: Western blot in SJSA cells; type: cell-based; details: 5–20 μM
Summary of the method: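 SJSA cells (MDM2-amplified) were co-treated with the MDM2 inhibitor Nutlin and test compound for 32 h. Lysis was in NP-40/Tris buffer with protease inhibitors, followed by SDS-PAGE and western blot for p53 level and target-gene induction, including p21.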

p53 [12] = target: T2, p53; assay: In vitro oligomer formation of HA-p53 and FLAG-p53; type: biochemical
p53 [13] = target: T2, p53; assay: ChIP of p53 at target promoters in U2OS cells; type: cell-based
Summary of the method: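 U2OS cells in DMEM/10% FBS, given test compound alone or with IR for 4 h. Chromatin immunoprecipitation with DO-1 anti-p53. Precipitated DNA quantified by SYBR Green real-time PCR with primers for the p21 and MDM2 promoters.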

p53 [14] = target: T2, p53; assay: Trypsin digestion sensitivity of p53; type: biochemical
[15] = target: zinc finger proteins (ZF1-Nluc/ZF2-Cluc complementation) (Photinus pyralis, UniProt P08659, D436G/I423L/L530R); assay: ZF1-Nluc/ZF2-Cluc complementation in the absence of p53; type: biochemical
[16] = system: p53 target genes (p21, MDM2, PUMA) in U2OS cells; assay: Western blot / RT-PCR of p53 level and target genes in U2OS cells; type: cell-based, human
HCT116-p53−/− cells = assay: Western blot in HCT116-p53−/− cells; type: cell-based
full-length luciferase = full-length luciferase (Photinus pyralis, UniProt P08659); assay: Full-length luciferase activity; type: biochemical, Firefly
[17] = U2OS, compound alone, 10, 20 μM

T1 sequence (P36402 whole entry): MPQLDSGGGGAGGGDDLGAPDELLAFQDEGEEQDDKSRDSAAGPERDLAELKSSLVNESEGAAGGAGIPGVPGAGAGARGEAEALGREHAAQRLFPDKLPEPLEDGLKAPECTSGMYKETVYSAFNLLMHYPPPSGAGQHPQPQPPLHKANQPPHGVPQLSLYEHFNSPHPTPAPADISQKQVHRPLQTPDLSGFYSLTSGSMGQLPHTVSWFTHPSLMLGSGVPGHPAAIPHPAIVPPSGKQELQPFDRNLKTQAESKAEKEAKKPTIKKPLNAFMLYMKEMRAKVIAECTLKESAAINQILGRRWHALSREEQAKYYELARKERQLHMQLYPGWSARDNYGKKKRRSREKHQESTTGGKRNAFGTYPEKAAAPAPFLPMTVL
E2F1, sequence (Q01094 whole entry, the tested form may be a part): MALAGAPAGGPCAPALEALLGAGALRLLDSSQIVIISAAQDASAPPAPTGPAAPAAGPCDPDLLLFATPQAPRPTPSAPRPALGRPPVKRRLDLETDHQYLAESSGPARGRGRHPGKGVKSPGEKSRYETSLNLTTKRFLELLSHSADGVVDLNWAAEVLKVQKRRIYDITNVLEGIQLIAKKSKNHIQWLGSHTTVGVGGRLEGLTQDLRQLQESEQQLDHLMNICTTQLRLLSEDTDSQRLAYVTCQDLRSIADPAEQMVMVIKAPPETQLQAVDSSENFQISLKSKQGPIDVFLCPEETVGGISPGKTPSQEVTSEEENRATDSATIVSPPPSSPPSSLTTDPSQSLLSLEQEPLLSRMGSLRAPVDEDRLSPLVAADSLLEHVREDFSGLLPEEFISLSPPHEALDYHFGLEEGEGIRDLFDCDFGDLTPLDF
p63γ, sequence (Q9H3D4 40-487 isoform Q9H3D4-5 limits assumed): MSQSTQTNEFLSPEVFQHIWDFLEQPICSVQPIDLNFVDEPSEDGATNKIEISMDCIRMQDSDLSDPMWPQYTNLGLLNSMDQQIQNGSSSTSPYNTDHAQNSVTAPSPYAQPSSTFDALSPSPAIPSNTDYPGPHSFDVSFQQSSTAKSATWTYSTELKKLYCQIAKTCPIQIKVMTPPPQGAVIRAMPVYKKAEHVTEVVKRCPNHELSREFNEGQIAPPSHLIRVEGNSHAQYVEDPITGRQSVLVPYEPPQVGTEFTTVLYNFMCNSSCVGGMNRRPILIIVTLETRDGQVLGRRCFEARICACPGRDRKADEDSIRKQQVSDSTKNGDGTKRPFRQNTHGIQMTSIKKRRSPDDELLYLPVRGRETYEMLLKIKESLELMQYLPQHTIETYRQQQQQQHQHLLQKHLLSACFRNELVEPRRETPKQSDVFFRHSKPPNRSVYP
p73β-A156I, sequence (O15350 1-499 isoform O15350-2 A156I): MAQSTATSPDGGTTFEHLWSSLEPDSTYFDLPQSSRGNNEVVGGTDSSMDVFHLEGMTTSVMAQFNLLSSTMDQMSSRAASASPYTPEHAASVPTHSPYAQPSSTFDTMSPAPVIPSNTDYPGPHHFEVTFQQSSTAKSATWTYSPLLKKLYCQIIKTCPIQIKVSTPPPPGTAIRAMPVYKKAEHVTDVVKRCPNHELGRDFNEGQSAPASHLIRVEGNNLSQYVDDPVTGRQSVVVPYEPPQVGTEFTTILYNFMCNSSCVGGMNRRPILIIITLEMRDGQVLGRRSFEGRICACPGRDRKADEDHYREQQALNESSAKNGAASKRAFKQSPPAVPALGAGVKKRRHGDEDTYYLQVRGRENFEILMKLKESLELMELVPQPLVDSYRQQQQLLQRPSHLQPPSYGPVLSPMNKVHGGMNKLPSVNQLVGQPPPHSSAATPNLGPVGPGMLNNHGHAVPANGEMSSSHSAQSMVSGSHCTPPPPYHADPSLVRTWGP
c-Myc, sequence (P01106 whole entry): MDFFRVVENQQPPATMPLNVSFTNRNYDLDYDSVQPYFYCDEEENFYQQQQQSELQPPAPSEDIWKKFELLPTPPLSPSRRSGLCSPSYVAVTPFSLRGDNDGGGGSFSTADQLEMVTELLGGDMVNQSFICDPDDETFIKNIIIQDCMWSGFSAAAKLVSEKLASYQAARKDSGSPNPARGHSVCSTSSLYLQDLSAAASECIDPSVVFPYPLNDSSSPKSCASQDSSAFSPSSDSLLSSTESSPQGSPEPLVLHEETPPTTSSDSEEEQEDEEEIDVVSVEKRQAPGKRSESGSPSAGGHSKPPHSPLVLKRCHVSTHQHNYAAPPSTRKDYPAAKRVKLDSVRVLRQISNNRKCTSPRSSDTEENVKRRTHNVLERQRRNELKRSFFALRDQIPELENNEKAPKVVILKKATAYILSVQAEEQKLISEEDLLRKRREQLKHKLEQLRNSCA
c-Myc, sequence (P61244 whole entry partner): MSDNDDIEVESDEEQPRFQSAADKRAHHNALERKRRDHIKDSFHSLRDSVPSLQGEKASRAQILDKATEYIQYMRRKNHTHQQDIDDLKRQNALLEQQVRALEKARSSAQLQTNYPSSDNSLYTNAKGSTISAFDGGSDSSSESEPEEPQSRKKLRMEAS
p73β, sequence (O15350 1-499 isoform O15350-2, species assumed): as the sequence (O15350 1-499 isoform O15350-2 A156I) above, with I156A counted along it
TAF1 bromodomain 2 (aa 1501–1635), sequence (P21675 1522-1656): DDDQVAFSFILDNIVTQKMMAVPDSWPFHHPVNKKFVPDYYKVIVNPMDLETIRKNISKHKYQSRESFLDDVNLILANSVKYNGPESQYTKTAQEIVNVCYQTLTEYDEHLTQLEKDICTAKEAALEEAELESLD
p63γ-A167P, sequence (Q9H3D4 40-487 isoform Q9H3D4-5 A206P limits assumed): as the sequence (Q9H3D4 40-487 isoform Q9H3D4-5 limits assumed) above, with A167P counted along it

[O-][n+]1c(CN2CCCCC2)nc2cccc3c2c1-c1ccccc1-3 [NSC194598]
Inhibition of p73β DNA binding in competition assay (p73β): inhibited | Foxo1 activation of its luciferase reporter (Foxo1): did not inhibit | In vivo DNA binding by p73β-A156I (ChIP) (p73β-A156I): inhibited | Effect on TCF1 competition with zinc finger protein (TCF1 [1]): without effect | p53 activation of p53-responsive luciferase reporter (p53 [2]): inhibited | Effect on melting temperature of TAF1 bromodomain 2 [3]: did not affect | Inhibition of p53 DNA binding in competition assay (p53 [4]): inhibited | Transcription of RET oncogene (RET oncogene): inhibits the transcription of RET oncogene | Increase in melting temperature (ΔTm) of FLAG-94-312 [5]: 0.5 °C | In vivo DNA binding by p63γ-A167P (ChIP) (p63γ-A167P): inhibited | Inhibition of DNA binding of p53 DNA-binding domain (90–312) (pull down) (p53 [6]; 2.5 μM NSC194598): still showed inhibition | Inhibition of DNA binding of p53 deletion mutant 1–360 (pull down) (p53 [6]; 2.5 μM NSC194598): strongly inhibited | Inhibition of DNA binding of p53 deletion mutant 90–393 (pull down) (p53 [6]; 2.5 μM NSC194598): strongly inhibited | DNA binding of compound-treated FLAG-p53 after short wash (p53 [6]; 10 μM for 30 min, wash 3 min): did not bind DNA | DNA binding of compound-treated FLAG-p53 after extensive wash (p53 [6]; 10 μM for 30 min, wash 3 h): regained DNA-binding activity | Inhibition of p53 DNA binding in oligonucleotide pull down (p53 [6]): inhibited p53 DNA binding | Crosslinking banding pattern of dimer and tetramer, wt p53 (p53 [7]): detected changes in the banding pattern | Crosslinking pattern of R175H conformational mutant (p53 [8]): did not affect the crosslinking pattern | DNA binding of E2F1 (ChIP) (E2F1): did not inhibit | MDM2-mediated ubiquitination of p53 [9]: had no effect | Inhibition of TCF1 DNA binding in oligonucleotide pull down (TCF1 [10]): did not inhibit | IC50 (p53-Cluc fusion protein): 180 nM | Inhibition of p63γ DNA binding in competition assay (p63γ): inhibited | p53 or PARP cleavage in the thymus of treated animals (western blot) (C57BL/6 mice; data not shown): did not reveal increase of p53 or PARP cleavage | Body weight after irradiation (C57BL/6 mice; single i.p. injection of 80 μg, 8 Gy): did not prevent body weight loss | Survival after irradiation (C57BL/6 mice; single i.p. injection of 80 μg, 8 Gy, 40-day observation): statistically significant improvement in survival | p21 induction and p53 level in H1299-p53-A138V (H1299-p53-A138V cells): inhibited p21 induction without changing p53 level | Binding to G-quadruplex DNA structures [11]: binds G-quadruplex DNA structures | DNA binding of c-Myc (ChIP) (c-Myc): did not inhibit | p53 level in irradiated thymocytes (Primary mouse thymocytes; 1 μM or higher, with IR): reduced p53 level | PARP and Caspase 3 cleavage after IR (Primary mouse thymocytes; 0.5–10 μM, 6 h, dose-dependent): blocked PARP and Caspase 3 cleavage | Thymocyte viability after IR (trypan blue exclusion) (Primary mouse thymocytes; 20 hours after 5 Gy IR, 5 μM): increased thymocyte viability | p53 level and cleaved PARP, compound alone (Primary mouse thymocytes; high concentrations, no IR): caused p53 accumulation | Thymocyte viability with compound alone (trypan blue exclusion) (Primary mouse thymocytes; no IR): did not lose viability | p53 accumulation and p21 expression in SJSA versus U2OS (SJSA cells): much weaker p53 accumulation and p21 expression | Oligomer formation of HA-p53 and FLAG-p53 (p53 [12]): did not inhibit oligomer formation | p53 occupancy at the p21 promoter (ChIP), compound alone (p53 [13]; [17]): increased p53 occupancy | p53 occupancy at p21 and MDM2 promoters (ChIP) (p53 [13]; irradiated U2OS cells, 4 hrs): reduced p53 occupancy | p53 sensitivity to trypsin digestion (p53 [14]): did not change sensitivity to trypsin digestion | Effect on ZF1-Nluc/ZF2-Cluc complementation readout [15]: did not stimulate readout | p21 induction after p53 activation by Nutlin and doxorubicin ([16]; MDM2 inhibitor Nutlin or doxorubicin): inhibited p21 induction | p21, MDM2, PUMA protein and mRNA expression ([16]; U2OS after irradiation): inhibition of p21, MDM2, PUMA protein and mRNA expression | p53 target gene expression, compound alone at 40 μM ([16]; U2OS, 40 μM): decline in p53 target gene expression | Decrease of MDM2/p53 ratio ([16]; U2OS, 4 h treatment): ~ 50% | p53 level and target genes p21 and MDM2, compound alone [16, 17]: caused p53 accumulation and upregulation of target genes p21 and MDM2 | p53 mRNA level ([16]; compound alone): no increase in p53 mRNA level | γH2AX and p53 Ser15 phosphorylation (DNA damage) ([16]; compound alone): no increase of γH2AX or p53 Ser15 phosphorylation | Induction of p21 and MDM2 in p53-null cells (HCT116-p53−/− cells): did not induce p21 and MDM2

Cc1ccc(C(=O)Cn2c3c(sc2=N)CCCC3)cc1 [PFTα, Pifithrin-α, reference compound]
Inhibition of p53 DNA binding in oligonucleotide pull down (p53 [6]): had no effect | Effect on activity of full-length luciferase (full-length luciferase): inhibited | Effect on ZF1-Nluc/ZF2-Cluc complementation readout [15]: inhibited
